The text below walks through data of ChEMBL document CHEMBL2046401, “Detailed structure-activity relationship of indolecarboxamides as H4 receptor ligands” (Eur J Med Chem, 2012).

For orientation: Ki means a dissociation constant, usually derived from enzyme kinetics or from competition with a known ligand. Lower therefore signals tighter binding. The term solubility denotes the concentration that dissolves in the medium under given conditions. Low readings indicate a poorly soluble substance, high ones a readily soluble substance. As a reminder, the half-life is the time in which the quantity being followed falls by half.

In brackets after ≈: the same amount, converted by molar mass.

One series addresses Histamine H4 receptor (Homo sapiens, UniProt Q9H3N8). The series is described as follows: Displacement of [3H]histamine from human histamine H4 receptor expressed in HEK cells. In kind it is cell-based, HEK293. (In general: In a radioligand displacement assay an active substance lowers the binding of a labelled ligand.)
The nature of series [1]: Solubility of the compound at pH 6.8. In kind it is physicochemical. The settings on record: buffer. In outline:
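Solubility determined by the DMSO solution precipitation method.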

Series [2] in a line: Half life in mouse liver microsomes. In kind it is ADME, Microsome. Background: Microsomes from liver hold many membrane-bound enzymes, among them those of drug oxidation.
The nature of series [3]: Half life in human liver microsomes. In kind it is ADME, Microsome.

Sequence of Histamine H4 receptor (Q9H3N8 whole entry): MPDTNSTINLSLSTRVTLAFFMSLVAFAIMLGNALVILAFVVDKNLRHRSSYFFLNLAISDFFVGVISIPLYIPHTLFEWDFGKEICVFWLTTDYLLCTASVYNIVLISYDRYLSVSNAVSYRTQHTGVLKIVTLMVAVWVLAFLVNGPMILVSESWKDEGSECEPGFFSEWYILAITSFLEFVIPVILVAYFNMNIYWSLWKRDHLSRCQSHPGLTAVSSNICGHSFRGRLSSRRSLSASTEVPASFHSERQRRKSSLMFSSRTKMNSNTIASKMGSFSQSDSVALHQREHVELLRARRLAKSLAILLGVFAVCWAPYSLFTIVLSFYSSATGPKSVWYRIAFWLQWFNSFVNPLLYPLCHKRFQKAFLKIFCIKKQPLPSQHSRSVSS

Consider `Cc1ccc2[nH]c(C(=O)N3CCN(C)CC3)cc2c1`, for which the Ki on Histamine H4 receptor was 50.1 nM.

On Histamine H4 receptor, `COc1ccc2[nH]c(C(=O)N3CCN(C)CC3)cc2c1` showed a Ki of 1000 nM.

`CN1CCN(C(=O)c2cc3cc(O)ccc3[nH]2)CC1` showed a Ki on Histamine H4 receptor of 25.1 nM.

`CN1CCN(C(=O)c2cc3c(Cl)c(Cl)ccc3[nH]2)CC1`: affinity at Histamine H4 receptor was put at a Ki of 6.31 nM.

Compound `Cc1cccc2cc(C(=O)N3CCN(C)CC3)[nH]c12` showed a Ki at Histamine H4 receptor of 12.6 nM.

On to `CN1CCN(C(=O)c2cc3cccc(N)c3[nH]2)CC1`, for which the Ki on Histamine H4 receptor was 15.8 nM.

`COc1ccc2cc(C(=O)N3CCN(C)CC3)[nH]c2c1`: the affinity at Histamine H4 receptor, expressed as Ki, was 15800 nM.

As for `CN1CCN(C(=O)c2cc3cccnc3[nH]2)CC1`, at Histamine H4 receptor, the inhibition constant (Ki) was 2000 nM.

At Histamine H4 receptor, `CN1CCN(C(=O)c2cc3ccccc3s2)CC1` gave an inhibition constant Ki of 2510 nM.

As for `CN1CCN(C(=O)c2cc3cc(Cl)ccc3o2)CC1`, affinity at Histamine H4 receptor was put at a Ki of 251 nM.

In turn, `CN1CCN(C(=O)c2cc3ncccc3[nH]2)CC1` had an inhibition constant (Ki) on Histamine H4 receptor of 3980 nM.

For the compound `CN1CCN(C(=O)c2cc3cnccc3[nH]2)CC1`, the Ki at Histamine H4 receptor was 6310 nM.

For `CN1CCN(C(=O)c2cc3ccncc3[nH]2)CC1`, on Histamine H4 receptor, affinity was put at a Ki of 2000 nM.

At Histamine H4 receptor, `CN1CCN(C(=O)c2cc3c(F)cccc3[nH]2)CC1` showed an inhibition constant (Ki) of 31.6 nM.

Turning to `CN1CCN(C(=O)c2cc3c(Cl)cccc3[nH]2)CC1`, the Ki on Histamine H4 receptor is 31.6 nM.

The compound `COc1cccc2[nH]c(C(=O)N3CCN(C)CC3)cc12` showed a Ki at Histamine H4 receptor of 1000 nM.

Regarding `CN1CCN(C(=O)c2cc3c(O)cccc3[nH]2)CC1`, on Histamine H4 receptor, the Ki is 158 nM.

`CN1CCN(C(=O)c2cc3c([N+](=O)[O-])cccc3[nH]2)CC1` had a Ki at Histamine H4 receptor of 794 nM.

Compound `CN1CCN(C(=O)c2cc3c(N)cccc3[nH]2)CC1` showed an inhibition constant (Ki) at Histamine H4 receptor of 316 nM.

In turn, `CC(=O)c1cccc2[nH]c(C(=O)N3CCN(C)CC3)cc12` showed a Ki at Histamine H4 receptor of 5010 nM.

Regarding `CN1CCN(C(=O)c2cc3cc([N+](=O)[O-])ccc3[nH]2)CC1`, on Histamine H4 receptor, the inhibition constant (Ki) was 79.4 nM.

Take `CC(=O)c1ccc2[nH]c(C(=O)N3CCN(C)CC3)cc2c1`: the Ki on Histamine H4 receptor is 12600 nM.

At Histamine H4 receptor, `CN1CCN(C(=O)c2cc3ccc(Cl)cc3[nH]2)CC1` had a Ki of 158 nM.

On Histamine H4 receptor, `CN1CCN(C(=O)c2cc3ccc(O)cc3[nH]2)CC1` had a Ki of 25.1 nM.

`CN1CCN(C(=O)c2cc3ccc([N+](=O)[O-])cc3[nH]2)CC1` had an inhibition constant (Ki) at Histamine H4 receptor of 2000 nM.

Compound `CN1CCN(C(=O)c2cc3ccc(N)cc3[nH]2)CC1` had a Ki on Histamine H4 receptor of 79.4 nM.

For the compound `CN1CCN(C(=O)c2cc3cccc(F)c3[nH]2)CC1`, the inhibition constant Ki at Histamine H4 receptor was 20 nM.

Turning to `COc1cccc2cc(C(=O)N3CCN(C)CC3)[nH]c12`, at Histamine H4 receptor, the Ki is 2510 nM.

The compound `CN1CCN(C(=O)c2cc3cccc([N+](=O)[O-])c3[nH]2)CC1` gave a Ki on Histamine H4 receptor of 794 nM.

The compound `CN1CCN(C(=O)c2cc3cccc(C(F)(F)F)c3[nH]2)CC1` had a Ki on Histamine H4 receptor of 1000 nM.

On Histamine H4 receptor, `Cc1cccc2cc(C(=O)N3CCNCC3)[nH]c12` showed an inhibitory constant (Ki) of 39.8 nM.

With `CN[C@@H]1CCN(C(=O)c2cc3cccc(C)c3[nH]2)C1`, at Histamine H4 receptor, the inhibition constant (Ki) was 631 nM.

`CNC1CN(C(=O)c2cc3cccc(C)c3[nH]2)C1` had an inhibition constant Ki at Histamine H4 receptor of 398 nM.

`Cc1cccc2cc(C(=O)N3CC(N4CCCC4)C3)[nH]c12` gave a Ki at Histamine H4 receptor of 79.4 nM.

At Histamine H4 receptor, `CN1CCN(C(=O)c2cc3c(F)c(Cl)ccc3[nH]2)CC1` showed an inhibitory constant (Ki) of 6.31 nM.

With `CN1CCN(C(=O)c2cc3cc(Cl)cc(F)c3[nH]2)CC1`, the inhibitory constant (Ki) at Histamine H4 receptor is 6.31 nM.

Compound `Cc1cc(Cl)cc2cc(C(=O)N3CCN(C)CC3)[nH]c12` yielded a solubility in series [1] of 57 µg/mL (≈ 195 µM). For the same compound, the half-life was 2 min in series [2] and above 45 min in series [3]. The compound further gave an inhibition constant Ki at Histamine H4 receptor of 6.31 nM.

`CN1CCN(C(=O)c2cc3cc(Cl)cc(N)c3[nH]2)CC1` gave a solubility in series [1] of 67 µg/mL (≈ 229 µM). Besides, the half-life in series [2] stood at 14 min; in series [3], 66 min. Moreover, the Ki at Histamine H4 receptor is 5.01 nM.

`Cc1cc(Cl)cc2cc(C(=O)N3CCNCC3)[nH]c12`: in series [1], the solubility is 65 µg/mL (≈ 234 µM). Also, the half-life in series [2] was 16 min; in series [3], above 90 min. Further, on Histamine H4 receptor, the inhibitory constant (Ki) is 12.6 nM.

`CN[C@@H]1CCN(C(=O)c2cc3cc(Cl)cc(C)c3[nH]2)C1` showed a solubility in series [1] of 59 µg/mL (≈ 202 µM). Further, the half-life is 27 min in series [2] and above 90 min in series [3]. The compound also gave an inhibitory constant (Ki) at Histamine H4 receptor of 251 nM.

Take `CNC1CN(C(=O)c2cc3cc(Cl)cc(C)c3[nH]2)C1`: the solubility in series [1] was determined as 51 µg/mL (≈ 184 µM). Further, the half-life in series [2] is 26 min; in series [3], above 90 min. The Ki at Histamine H4 receptor is 200 nM.

For `Cc1cc(Cl)cc2cc(C(=O)N3CC(N4CCCC4)C3)[nH]c12`, the concentration in solution in series [1] (solubility) was 10 µg/mL (≈ 31.5 µM). Moreover, the half-life in series [2] was 11 min; in series [3], above 90 min. Besides, on Histamine H4 receptor, the Ki is 31.6 nM.

At Histamine H4 receptor, `CN1CCCN(C(=O)c2cc3cc(Cl)ccc3[nH]2)CC1` had a Ki of 39.8 nM.

As for `CN1CCCN(C(=O)c2cc3ccccc3[nH]2)CC1`, the inhibitory constant (Ki) at Histamine H4 receptor was 398 nM.

At Histamine H4 receptor, `CN1CCCN(C(=O)c2cc3cccc(C(F)(F)F)c3[nH]2)CC1` showed an inhibition constant Ki of 5010 nM.

Turning to `CN1CCCN(C(=O)c2cc3c(F)cccc3[nH]2)CC1`, the Ki at Histamine H4 receptor was 251 nM.

`COc1cccc2cc(C(=O)N3CCCN(C)CC3)[nH]c12` had a Ki on Histamine H4 receptor of 15800 nM.

Compound `CN1CCCN(C(=O)c2cc3cccc(F)c3[nH]2)CC1` showed a Ki at Histamine H4 receptor of 398 nM.

`Cc1cccc2cc(C(=O)N3CCCN(C)CC3)[nH]c12` showed a Ki on Histamine H4 receptor of 1580 nM.

On Histamine H4 receptor, `O=C(c1cc2cccc(F)c2[nH]1)N1CC(N2CCCC2)C1` gave a Ki of 39.8 nM.

With `O=C(c1cc2cccc(F)c2[nH]1)N1CCNCC1`, on Histamine H4 receptor, the Ki was 100 nM.

`CN[C@@H]1CCN(C(=O)c2cc3cccc(F)c3[nH]2)C1` gave a Ki on Histamine H4 receptor of 501 nM.

As for `CNC1CN(C(=O)c2cc3cccc(F)c3[nH]2)C1`, the Ki on Histamine H4 receptor was 398 nM.

Compound `O=C(c1cc2cc(Cl)ccc2[nH]1)N1CC(N2CCCC2)C1` had a Ki on Histamine H4 receptor of 10 nM.

Take `O=C(c1cc2cc(Cl)ccc2[nH]1)N1CCCNCC1`: the inhibitory constant (Ki) on Histamine H4 receptor is 63.1 nM.

For the compound `CN1CCCN(C(=O)c2cc3cc(Cl)cc(F)c3[nH]2)CC1`, the inhibitory constant (Ki) on Histamine H4 receptor was 63.1 nM.

`CN1CCCN(C(=O)c2cc3c(F)c(Cl)ccc3[nH]2)CC1` showed an inhibition constant (Ki) on Histamine H4 receptor of 31.6 nM.

`O=C(c1cc2cc(Cl)cc(F)c2[nH]1)N1CC(N2CCCC2)C1`: the affinity at Histamine H4 receptor, expressed as Ki, was 15.8 nM.

Compound `CNC1CN(C(=O)c2cc3cc(Cl)cc(F)c3[nH]2)C1` gave an inhibition constant Ki on Histamine H4 receptor of 100 nM.

Consider `CN[C@@H]1CCN(C(=O)c2cc3cc(Cl)cc(F)c3[nH]2)C1`, for which the inhibitory constant (Ki) on Histamine H4 receptor is 251 nM.

On Histamine H4 receptor, `O=C(c1cc2cc(Cl)cc(F)c2[nH]1)N1CCNCC1` gave an inhibition constant (Ki) of 20 nM.

Compound `CN1CCN(C(=O)c2cc3cc(Cl)cc([N+](=O)[O-])c3[nH]2)CC1` had a Ki on Histamine H4 receptor of 398 nM.

In the case of `Cc1ccc(F)c2cc(C(=O)N3CCN(C)CC3)[nH]c12`, on Histamine H4 receptor, affinity was put at a Ki of 39.8 nM.

On to `CN1CCN(C(=O)c2cc3c(F)ccc(F)c3[nH]2)CC1`, for which the inhibition constant (Ki) at Histamine H4 receptor was 79.4 nM.

With `CN1CCN(C(=O)c2cc3cccc(Cl)c3[nH]2)CC1`, affinity at Histamine H4 receptor was put at a Ki of 20 nM.

Consider `CN1CCN(C(=O)c2cc3cc(F)ccc3[nH]2)CC1`, for which the affinity on Histamine H4 receptor corresponds to a Ki of 15.8 nM.

Turning to `O=C(c1cc2cc(Cl)ccc2[nH]1)N1CCNCC1`, at Histamine H4 receptor, the inhibitory constant (Ki) was 12.6 nM.
